# Screening results: PubChem, several laboratories
# Rows were chosen to be rich in hits. Some 1.8% of all compounds tested hit in one or more screens of this group.
# TNAP inh noacc – TNAP (human) inhibition, acceptor-free conditions; P05186; 0.26% of 200,000 active; inhibition, % at 20 µM; purified TNAP, CDP-star luminescence, 30 min;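 active means tissue-nonspecific alkaline phosphatase inhibition above about 50% at 20 µM in the single-dose screen, limit read from the data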;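 further: 0% = DMSO negative control and 100% = EDTA positive control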
# TNAP act hi DEA – activators of human TNAP at high phosphate acceptor concentration; P05186; purified TNAP, CDP-star luminescence, 1 M DEA, 30 min; hits give high values; 0 = EDTA background, 1 = DMSO-only activity; activation factor at 20 µM; 200,000 tested, under 10 active;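 active means activation factor at least 2 at 20 µM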
#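 Assay system: human TNAP; Input: enzyme diluted 1/800 final; Reagent: CDP-star luminogenic substrate at 100 µM final; Timing: 30 min, room temperature; Signal: luminescence; Evaluation: TNAP activation factor scaled between EDTA and DMSO control wells.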
# TNAP inh hi DEA – blocks human TNAP under high phosphate acceptor concentration; P05186; purified TNAP, CDP-star luminescence, 1 M DEA; inhibition, % at 20 µM; 0.03% of 200,000 active;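 active means over 50% inhibition of tissue-nonspecific alkaline phosphatase at 20 µM in the single-dose screen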;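 further: plate controls were DMSO wells for no effect and EDTA-quenched wells as full inhibition for full effect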
# Ins promoter up – MIN6 insulin promoter up-regulation. 0.3% of 190,000 active. MIN6 insulin promoter-GFP reporter, high-content imaging; hits give high values. AID 1625. z-score at 5 µM;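 active means z-score above 3 at 5 µM with at least 500 cells counted in the well; inconclusive means wells under 500 cells, flagged as cytotoxic or low count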
# p47phox inh – inhibitors of human p47phox binding | 0.53% of 220,000 active | P14598 | p47phox/p22phox peptide binding, fluorescence polarization, 2 h | inhibition, % at 24.7 µM;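 active means inhibition above about 30%, limit read from the data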;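 further: 0% = p47phox with labelled peptide and 100% = labelled peptide alone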
# Target sequence (P14598 whole entry, looked up): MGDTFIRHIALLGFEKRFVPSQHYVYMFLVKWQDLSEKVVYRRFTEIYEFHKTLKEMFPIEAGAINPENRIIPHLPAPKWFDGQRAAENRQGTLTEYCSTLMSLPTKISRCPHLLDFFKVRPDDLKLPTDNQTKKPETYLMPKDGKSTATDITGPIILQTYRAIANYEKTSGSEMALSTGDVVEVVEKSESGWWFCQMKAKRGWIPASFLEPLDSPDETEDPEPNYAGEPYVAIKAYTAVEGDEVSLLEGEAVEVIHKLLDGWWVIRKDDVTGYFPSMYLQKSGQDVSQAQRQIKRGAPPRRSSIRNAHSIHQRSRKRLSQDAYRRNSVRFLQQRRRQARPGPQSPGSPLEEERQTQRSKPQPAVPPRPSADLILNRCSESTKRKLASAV
# Autophagy mod – autophagy modulation, high-content screen; 0.98% of 190,000 active; calls only at 10 µM (by protocol); MEF GFP-LC3 puncta imaging; test concentration mostly 10 µM; AID 463193;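 active means percentage of spot-positive cells more than 3 SD above its plate mean, without a fluorescence outlier flag or 80% toxicity; inconclusive means no clear call, values can overlap the other calls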;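 further: spot-positive cell cutoff set from DMSO-treated cells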
# * marks the source's active call; other numbers are inactive results; i = inactive; ? = inconclusive; · = no result given; + = active, no number.
SMILES,TNAP inh noacc,TNAP act hi DEA,TNAP inh hi DEA,Ins promoter up,p47phox inh,Autophagy mod
Cc1ccccc1CN(C)CC(=O)Nc1c(C)cccc1C(C)C,4,1,-3,0.09,-1,i
CN(CC(=O)NCc1ccco1)S(=O)(=O)c1ccc2c(c1)c(=O)n(C)c(=O)n2C,·,·,·,·,4,·
N#CC(c1ccc(Cl)cc1)c1ccc2c(C(F)(F)F)cc(C(F)(F)F)nc2n1 (stereo unspecified),12,0.9,11,·,-19,+
O=C(CSc1ccc2nnc(-c3ccccc3)n2n1)NCc1ccco1,-11,1,4,-0.34,-2,i
CCOc1ccc(S(=O)(=O)Nc2ccc(O)c(Sc3ncn[nH]3)c2)cc1,77*,1,2,·,-2,i
CC1CN(CCCCOc2ccc(F)cc2)CC(C)O1 (stereo unspecified),3,1.1,-6,0.52,-2,i
CC(C)N(Cc1nc(-c2ccccc2)no1)C(=O)c1ccc(Cl)cc1,-12,1.1,-8,0.56,59*,i
CCC(=O)Nc1nonc1-c1nc2ccccc2n1Cc1ccccc1,-2,1,-4,0.84,-2,i
CCN1CNC(=S)N(C(C)c2ccccc2)C1 (stereo unspecified),-8,1,4,-0.13,-6,i
CC(C)CNC(=O)CC(=O)N/N=C/c1ccc(F)cc1,-8,1,-2,1.4,-8,i
O=C(Nc1nccs1)c1cc2sccc2n1Cc1ccc(Cl)cc1,-14,1,-4,-0.16,2,+
CSCCC(NC(=O)c1ccc(C(C)(C)C)cc1)C(=O)O (stereo unspecified),-12,1,-3,-1.4,2,i
CN1C(=O)COc2ccc(C(=O)c3oc4ccccc4c3-c3cnc4c(c3)COc3ccccc3-4)cc21,-10,1.1,-8,-0.53,-11,i
CC(=O)c1ccc(OCc2ccc(Oc3c(Cl)cccc3[N+](=O)[O-])cc2)cc1,-43,1,-2,-0.27,-10,i
COc1ccccc1CCNC(=O)c1cc(-c2ccccn2)nc2ccc(Br)cc12,-2,1,-4,-0.19,-18,i
O=C(/C=C/c1ccc(F)cc1)Nc1ccc(S(=O)(=O)Nc2ncccn2)cc1,·,·,·,0.46,120*,·
CCOc1ccccc1N1CC(O)=C(c2nc3ccccc3s2)C1=N,-12,1,-2,-3.9,-14,+
CC(C)(C)c1nc(SCC(=O)N2CCCC2)c2ccccc2n1,-7,1,-1,-0.32,1,i
Cc1ccc(Cc2cnc(NC(=O)/C(C#N)=C/c3ccc(-c4ccccc4[N+](=O)[O-])o3)s2)cc1,10,0.9,12,-0.81,-17,+
O=C(CSc1nc2ccccc2c(=O)n1CCCN1CCOCC1)Nc1ccc2c(c1)OCO2,-14,1.1,-8,·,-7,i
O=C1S/C(=C\c2ccc(N3CCOCC3)o2)C(=O)N1c1ccccc1,3,0.9,10,·,-172,+
O=C(CCn1c(=O)oc2ccccc21)NCCN1CCc2ccccc2C1,-12,1,-5,0.07,6,i
Cc1ccc2cc(CN(CCN3CCOCC3)Cc3nnnn3Cc3ccco3)c(=O)[nH]c2c1C,-13,1.1,-6,·,3,+
COc1cccc(/C(O)=C/c2nc3ccc(C(=O)NCCc4ccc(Cl)cc4)cc3[nH]c2=O)c1,10,0.8,16,0.95,-124,+
COc1ccc2nc(N3C(=O)/C(=C/c4ccccc4)NC3=S)sc2c1,-81,0.8,20,0.42,-103,+
SMILES,TNAP inh noacc,TNAP act hi DEA,TNAP inh hi DEA,Ins promoter up,p47phox inh,Autophagy mod
COc1ccccc1CCNC(=O)c1cc(-c2ccncc2)nc2ccc(Br)cc12,1,1,-4,-0.36,39*,i
CCC(=O)c1ccccc1OCCN1CCN(Cc2ccccc2)CC1,-4,1,-1,-0.38,2,i
C=CCn1cc(/C=N/NC(=O)COc2cccc3cccnc23)c2ccccc21,-13,1,1,0.24,47*,i
O=C(N/C(=C\c1ccccc1)C(=O)N1CCN(CCO)CC1)c1ccccc1,-6,1,-2,-0.32,-8,i
COC(=O)c1ccc2c(c1)C(=O)/C(=C/c1ccc(O)cc1)O2,46,0.4,55*,0.1,-4,i
Cc1c(-c2ccnc3cc(C(=O)O)nn23)cnn1C,-14,1.1,-6,-0.32,0,+
CCN(CC(=O)Nc1ccc(NC(C)=O)cc1)c1ccc(C(F)(F)F)cn1,1,1,-2,-0.35,0,i
COc1ccccc1N1CCN(C/C(O)=C(\C#N)c2nc(-c3ccccc3)cs2)CC1,-2,1,1,3.2*,-20,i
O=[N+]([O-])c1ccc(Oc2ccc(Oc3ccc(C(F)(F)F)cn3)cc2)nc1,·,·,·,-0.06,-9,·
Cc1ccc(C2=C(c3ccc([N+](=O)[O-])cc3)C(=O)OC2)cc1C,12,1,1,0.22,-80,+
O=C(CC12CC3CC(CC(Br)(C3)C1)C2)OCCN1CCCCC1,-18,1.1,-5,0.1,-3,+
O=C(CNCC1(N2CCOCC2)CCCCC1)Nc1ccc(Cl)cc1,-15,1.1,-6,-0.18,-4,i
O=C(CSc1nnc(SCc2cccc3ccccc23)s1)N/N=C/c1c[nH]c2ccccc12,-11,1,-3,-0.14,-43,i
O=c1oc2ccccc2cc1-c1csc(Nc2nc3c(F)cccc3s2)n1,-97,1,2,-0.61,-56,+
COc1ccc(CN=C(C)c2c(C(F)(F)F)[nH]n(-c3nc4ccccc4s3)c2=O)cc1,-5,1,-2,-0.37,-27,+
Cc1ccc(C(C(=O)NCc2ccco2)N(C(=O)CNC(=O)c2cccs2)c2c(C)cc(C)cc2C)cc1 (stereo unspecified),6,1,5,0.63,-1,+
COc1ccc(CCNC(=S)Nc2cccc(C)c2C)cc1,-15,1.1,-6,-1.2,-20,i
C#CC(C)(CC)NC(=O)Cn1nnc(-c2ccc(S(C)(=O)=O)cc2)n1 (stereo unspecified),-6,1.1,-5,-0.67,-12,i
CC1(C(=O)Nc2ccccc2)Cc2ccccc2C(=O)O1 (stereo unspecified),-10,1.1,-6,0.01,2,+
Cc1onc(C(=O)Nc2c(C)n(C)n(-c3ccccc3)c2=O)c1[N+](=O)[O-],·,·,·,1.1,4,·
COc1ccc(-c2nc(N)n(C(C)=O)n2)cc1,42,1,0,-0.02,0,i
Cc1c(CCOC(=O)C23CC4CC(CC(C4)C2)C3)sc[n+]1CC#N,57*,1,-2,0.06,-10,i
COc1ccc(OCCCn2cc(/C=C3/C(=N)N4C=C(C)SC4=NC3=O)c3ccccc32)cc1,15,0.9,11,0.44,-123,+
Cc1ccccc1C(C(=O)NCc1ccco1)N(CC1CCCO1)C(=O)Cn1nnc2ccccc21 (stereo unspecified),-5,1.1,-12,0.74,5,i
